Data set [1] has as its system PBMC. The data set is described as follows: Reduction in dexelvucitabine diphosphate choline level in human PBMC at 33.3 uM. It is filed as functional. The arrangement: scale not given: the % may be the effect or the level left. Summed up: (§1)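 CEM or PHA-stimulated primary human PBM cells (2 x 10^6 per point) given 10 µM [3H]DFC plus unlabeled 3TC at 1, 33.3 or 100 µM for 4 h, in triplicate; 60% methanol extracts resolved by ion-pairing reverse-phase C18 HPLC; metabolites (TP, DP-choline) quantified by scintillation counting as pmol/10^6 cells.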

Data set [2] has as its system CCRF-CEM. The data set is described as follows: Reduction in [3H]dexelvucitabine triphosphate in human CEM cells per 10^6 cells at 33.3 uM. Format: functional. An outline of the steps:
as §1

The test system of data set [3] is CCRF-CEM. The data set is described as follows: Reduction in dexelvucitabine diphosphate choline level in human CEM cells at 100 uM. It is filed as functional. The arrangement: scale not given: the % may be the effect or the level left. Summed up: as §1
The subject of data set [4] is CCRF-CEM. The data set is described as follows: (§2) Reduction in dexelvucitabine diphosphate choline level in human CEM cells at 1 uM. Format: functional. The arrangement: scale not given: the % may be the effect or the level left. An outline of the steps:
as §1

Data set [5] concerns CCRF-CEM. As to the kind of experiment: Reduction in [3H]dexelvucitabine triphosphate in human CEM cells at 1 uM. It is filed as functional, cell-based. An outline of the steps:
(§3)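 Competition assay in triplicate in CEM and PHA-stimulated PBM cells (2 x 10^6 per point). Cells received 10 µM [3H]3TC plus unlabeled DFC, or 10 µM [3H]DFC plus unlabeled 3TC, with the unlabeled drug at 1, 33.3 or 100 µM, for 4 h. After cold-PBS washes, 60% methanol extracts were separated by ion-pair reverse-phase HPLC. Labeled metabolites, including TP and DP-choline, were quantified by scintillation counting against radiolabel alone.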

Data set [6] has as its system PBMC. The data set is described as follows: Reduction in dexelvucitabine diphosphate choline level in human PBMC at 100 uM. Format: functional. The arrangement: scale not given: the % may be the effect or the level left. Summed up:
as §1

The subject of data set [7] is CCRF-CEM. The description is as §2. Set-up: scale not given: the % may be the effect or the level left. Format: functional. An outline of the steps: as §1
The source holds these as a separate data set.

Data set [8] relates to CCRF-CEM. The data set is described as follows: Reduction in [3H]dexelvucitabine triphosphate in human CEM cells per 10^6 cells at 100 uM. It is filed as functional. Summed up:
as §1

In data set [9] the test system is CCRF-CEM. As to the kind of experiment: Reduction in dexelvucitabine diphosphate choline level in human CEM cells at 33.3 uM. It is filed as functional. Set-up: scale not given: the % may be the effect or the level left. Summed up:
as §1

For data set [10], the system named is PBMC. As to the kind of experiment: Reduction in dexelvucitabine diphosphate choline level in human PBMC at 1 uM. It is filed as functional. The arrangement: scale not given: the % may be the effect or the level left. Summed up:
as §1

For data set [11], the system named is Human immunodeficiency virus 1. The data set is described as follows: Antiviral activity against HIV1 LAI in human PBM cells. It is filed as functional, organism-based. Conditions: Human immunodeficiency virus 1, LAI, PBMC. An outline of the steps:
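HIV-1 LAI added to PHA-stimulated (3-day) primary human PBM cells 1 h before drugs; medium with recombinant IL-2 (26.5 units/ml); drugs alone or combined at fixed ratios (10:1, 3:1, 25:1, 100:1); 5 days culture; supernatant virus pelleted by centrifugation, RT activity measured radiometrically; combination index with confidence intervals by computer algorithm.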

Data set [12] deals with PBMC. As to the kind of experiment: Reduction in dexelvucitabine diphosphate choline level in PHA-stimulated human PBMC at 1 uM. Format: functional, cell-based. An outline of the steps:
as §3

Data set [13] relates to CCRF-CEM. As to the kind of experiment: Reduction in Lamivudine metabolite level in human CEM cells at 1 uM. Format: functional, cell-based. Summed up: as §3
Data set [14] has as its system CCRF-CEM. As to the kind of experiment: Reduction in Lamivudine diphosphate choline level in human CEM cells. It is filed as functional, cell-based. An outline of the steps:
as §3

Data set [15] concerns CCRF-CEM. As to the kind of experiment: Reduction of Lamivudine triphosphate level at 100 uM in human CEM cells. Format: functional. Set-up: scale not given: the % may be the effect or the level left. An outline of the steps: (§4)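 CEM or PHA-stimulated primary human PBM cells (2 x 10^6 per point) given 10 µM [3H]3TC plus unlabeled competitor at 1, 33.3 or 100 µM for 4 h, in triplicate; cells washed in cold PBS, extracted overnight in 60% methanol; metabolites separated by ion-pairing reverse-phase C18 HPLC (ammonium acetate/TBAP pH 7.0, methanol gradient); radioactivity counted; detection limit about 0.01 pmol/10^6 cells.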

Data set [16] deals with CCRF-CEM. As to the kind of experiment: Reduction in Lamivudine metabolite level in human CEM cells at 100 uM. It is filed as functional. Set-up: scale not given: the % may be the effect or the level left. An outline of the steps: as §4
In data set [17] the test system is CCRF-CEM. The data set is described as follows: Reduction in Lamivudine metabolite level in human CEM cells at 33.3 uM. It is filed as functional. The arrangement: scale not given: the % may be the effect or the level left. An outline of the steps: as §4
In data set [18] the test system is PBMC. The data set is described as follows: Reduction of Lamivudine triphosphate level at 100 uM in human PBMC. Set-up: scale not given: the % may be the effect or the level left. Format: functional. An outline of the steps:
as §4

In data set [19] the test system is PBMC. As to the kind of experiment: Drug level in human PBMC per 10^6 cells at 10 uM after 4 hrs. Format: ADME, cell-based. Summed up: (§5)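 CEM cells or PBM cells stimulated 3 days with PHA, 2 x 10^6 cells per time point, were given 10 µM [3H]DFC or [3H]3TC for 4 h. Cells were washed three times in cold PBS and counted, with viability checked by trypan blue. Metabolites were extracted overnight in 60% methanol and resolved by ion-pair C18 HPLC (ammonium acetate/TBAP pH 7.0, 0–50% methanol), then radioactivity was counted. LOD was about 0.01 pmol/10^6 cells.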

The test system of data set [20] is CCRF-CEM. The data set is described as follows: Drug level in human CEM cells per 10^6 cells at 10 uM after 4 hrs. Format: ADME, cell-based. Summed up:
as §5

Three compounds from ChEMBL document CHEMBL1143843, “Antiviral and cellular metabolism interactions between Dexelvucitabine and lamivudine” (Antimicrob Agents Chemother, 2007) can be followed below.

The source made the active and inactive calls. The calls are words filed in the database; no cut-off is given here.

As usually defined, the EC50 is the concentration giving half of the maximal effect. For orientation: EC90 means the concentration at which the effect reaches the 90% level. Regarding `Nc1ccn([C@@H]2CS[C@H](CO)O2)c(=O)n1` (single isomer, unassigned) [LAMIVUDINE], the Activity in data set [1] amounted to 83%; in [2] it was 0.67 pmol; in [3], 92%; in [4], 74%; in [6], 92%; in data set [7], 74%. Besides, the Activity in data set [8] is recorded as 0.41 pmol; in data set [9] it was 83%; in data set [10], 48%. In addition, the result in [5] was inactive. The 50% effective concentration (EC50) in data set [11] was found to be 26 nM. For the same compound, the EC90 in [11] is 120 nM. Besides, in [12], the outcome was Active.

With `Nc1nc(=O)n([C@H]2C=C[C@@H](CO)O2)cc1F` [DEXELVUCITABINE], the result in data set [13] and in data set [14] was inactive. The Activity in data set [15] came to 25%; in [16] it was 13%; in data set [17], 10%; in data set [18] it was 46%. In addition, the EC50 in [11] amounted to 75 nM. Also, it took 230 nM to reach the 90% level in data set [11] (EC90).

In the case of `Nc1ccn([C@@H]2CS[C@H](COP(=O)(O)OP(=O)(O)OP(=O)(O)O)O2)c(=O)n1` [LAMIVUDINE TRIPHOSPHATE], the Drug uptake in [19] amounted to 2.01 pmol; in data set [20] it was 5.7 pmol.
